The values that follow come from ChEMBL document CHEMBL1133723, “Developing a dynamic pharmacophore model for HIV-1 integrase” (J Med Chem, 2000).

For assay [1], the target named is T1, Human immunodeficiency virus type 1 integrase (Human immunodeficiency virus 1, UniProt Q7ZJM1).
Assay [2] has as its target T1, Human immunodeficiency virus type 1 integrase. This is another data set of the same source.
The target of assay [3] is Human immunodeficiency virus type 1 integrase (Human immunodeficiency virus 1) (UniProt Q7ZJM1). As to conditions: at 1 mM.
For assay [4] the target is unchanged. As to conditions: at 200 µM.
For assay [5] the target is unchanged. Kind of assay: Inhibitory activity against HIV-1 integrase at 200 uM. In short, it runs like this: (§1)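 Integration reaction with HIV-1 integrase, run as in an earlier published method except for the detection step. The integration product was detected with digoxygenin-labelled oligonucleotides and an anti-digoxygenin antibody conjugated to horseradish peroxidase. Compounds were tested at 1 mM, 200 µM and 25 µM.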

Assay [6] has the same target. Kind of assay: Inhibitory activity against HIV-1 integrase at 1 mM. The procedure, abridged: as §1
For assay [7] the target is unchanged. Kind of assay: Inhibition against HIV-1 integrase at 25 uM. The procedure, abridged:
as §1

*1 amine or outer side, *2 acyl side, *3 side chain or, on linkers, in order; H or OH if unused. Where a SMILES comes first, the peptide text is derived from it. Bridges are numbered along the chain shown (N, C = ends). [ ]: non-standard residue; d: D form. The star is where a group is joined. X1 = NC1=N[C@@H]([C@H](N[*:1])C(=O)[*:2])C[C@H](O)N1; ΔAla(Z-3-ureido) = NC(=O)N/C=C(\N)C(=O)O; AMC = Cc1cc(=O)oc2cc(N*)ccc12; β3hOrn = NCCC[C@H](N)CC(=O)*; Dap = NC[C@H](N)C(=O)O Bounds are passed on as bounds.

In the case of `O=C(/C=C/c1ccc(O)c(O)c1)O[C@H]1[C@H](O)C[C@](O)(C(=O)O)C[C@H]1OC(=O)/C=C/c1ccc(O)c(O)c1` (stereo in doubt; form 2), the IC50 in assay [1] came to 460 nM; in assay [2], 250 nM.

Take `CCCNC(=O)NNC(=O)c1ccccc1NC(=O)NCCC`: the inhibition in assay [3] and in assay [4] was below 50% each time.

For the molecule `N=C(N)NCCCCNCCCNC(=N)N`, the inhibition in assay [5] and in assay [6] was below 50% in each case.

With `O=C(CNC(=O)NCc1ccoc1)NNC(=O)Nc1cccc(Cl)c1`, the inhibition in assay [3] and in assay [4] was below 50% in each case.

In the case of `O=C(NCNC(=O)NC1C(=O)NC(=O)N1CO)NC1C(=O)NC(=O)N1CO` (stereo not drawn), the inhibition in assay [3] is above 50%; in assay [7], below 50%; in assay [4] it was below 50%.

For the molecule `Cc1cccc2c1C(O)=C1C(=O)C3C(O)=C(C(=O)NCNC(CO)(CO)CO)C(=O)[C@@H](N(C)C)[C@@H]3C[C@@H]1C2(C)O` (stereo partly drawn), the IC50 worked out at 500 nM in assay [1] and 1100 nM in assay [2].

For `COC1/C=C/OC2(C)Oc3c(C)c(O)c4c(O)c(c(C=NN5C(C)CN(Cc6ccc([N+](=O)[O-])cc6)CC5C)c(O)c4c3C2=O)NC(=O)/C(C)=C\C=C\C(C)C(O)C(C)C(O)C(C)C(OC(C)=O)C1C` (stereo not drawn), the results for the IC50 in assay [1] and in assay [2] were 19700 nM and 20600 nM, respectively.

Regarding `OC[C@@H](O)[C@@H](O[C@H]1O[C@H](CO)[C@@H](O)[C@H](O)[C@H]1O)[C@H](O)[C@@H](O)CO`, the inhibition in assay [5] and in assay [6] was below 50% throughout.

For `N#C/C(=C\c1ccc(O)c(O)c1)C(=O)NCCCNC(=O)/C(C#N)=C/c1ccc(O)c(O)c1`, the IC50 in assay [1] was found to be 3000 nM; in assay [2], 10000 nM.

As to `O=P(O)(O)O[C@H]1O[C@H](CO)[C@@H](O)[C@H](O)[C@@H]1O`, the inhibition in assay [5] and in assay [6] was below 50% throughout.

Take `O=C(/C=C/c1ccc(O)c(O)c1)O[C@H]1[C@H](O)C[C@](O)(C(=O)O)C[C@H]1OC(=O)/C=C/c1ccc(O)c(O)c1` (stereo in doubt; form 1): the IC50 was found to be 540 nM in assay [1] and 790 nM in assay [2].

With `C[C@@H]1O[C@@H](OC2C[C@](O)(C(=O)CO)Cc3c(O)c4c(c(O)c32)C(=O)c2c(O)cccc2C4=O)C[C@H](N)[C@@H]1O` (stereo partly drawn), the IC50 in assay [1] worked out at 4100 nM; in assay [2], 2300 nM.

Regarding `COc1cccc2c1C(=O)c1c(O)c3c(c(O)c1C2=O)C[C@@](O)(C(=O)CO)C[C@@H]3O[C@H]1C[C@H](N)[C@H](O)[C@H](C)O1` [DOXORUBICIN], the results for the IC50 in assay [1] and in assay [2] were 2400 nM and 900 nM, respectively.

With `OC[C@@H](O)[C@@H](O)[C@H](O)c1cnc([C@@H](O)[C@H](O)[C@H](O)CO)cn1`, the inhibition in assay [5] and in assay [6] was below 50% each time.

For the molecule `O=c1c(O)cccc2cc(O)c(O)c(O)c12` [PURPUROGALLIN], the midpoint of inhibition in assay [2], the IC50, lay at 2100 nM.

For the molecule `O=C(NCCCCCCNC(=O)NNc1ccccc1)NNc1ccccc1`, the inhibition in assay [3] and in assay [4] was below 50% in each case.

In the case of `N=C(N)NCCCC(NC(N)=O)C(=O)O` (single isomer, unassigned), the inhibition in assay [3] and in assay [4] was below 50% in each case.

As for `O=P(O)(O)O[C@@H]1O[C@H](CO)[C@@H](O)[C@H](O)[C@H]1O`, the inhibition in assay [5] and in assay [6] was below 50% in each case.

In the case of `O=c1c(O)c(-c2ccc(O)c(O)c2)oc2cc(O)c(O)c(O)c12` [QUERCETAGETIN], the IC50 in assay [1] turned out to be 600 nM; in assay [2], 1300 nM.

For `O=C[C@H](O)[C@@H](O)C(O[C@@H]1O[C@H](CO)[C@H](O)[C@H](O)[C@H]1O)[C@H](O)CO` (stereo partly drawn), the inhibition in assay [3] and in assay [4] was below 50% each time.

For `COC(=O)C1(O)C[C@H](O)[C@@H](NC(C)=O)[C@H]([C@H](O)[C@H](O)CO)O1` (stereo partly drawn), the inhibition in assay [5] and in assay [6] was below 50% throughout.

On to `C[Si](C)(C)C`, for which the figures for the IC50 in assay [1] and in assay [2] were 5000 nM and 17000 nM, respectively.

For the molecule `CCC1C/C(=N\NC(N)=O)C(NNC(N)=O)C(C)C1` (stereo not drawn), the inhibition in assay [3] and in assay [4] was below 50% each time.

In the case of `Cc1[nH]n(-c2cccc(NC(=O)Nc3cccc(-n4[nH]c(C)c(/N=N/c5c(O)cc(S(=O)(=O)O)c6cc([N+](=O)[O-])ccc56)c4=O)c3)c2)c(=O)c1/N=N/c1c(O)cc(S(=O)(=O)O)c2cc([N+](=O)[O-])ccc12`, the inhibition in assay [3], in assay [7] and in assay [4] was above 50% each time.

With `O=c1oc2c(O)c(O)cc3c(=O)oc4c(O)c(O)cc1c4c23` [ELLAGIC ACID], the IC50 in assay [2] is 5100 nM.

As for `O=C(CCc1ccc(O)c(O)c1)c1ccc(O)c(O)c1O`, the values for the IC50 in assay [1] and in assay [2] were 1000 nM and 1700 nM, respectively.

For the molecule `Cc1cc(=O)oc2cc(NC(=O)[C@H](CCCN=C(N)N)NC(=O)CN)ccc12` (H-Gly-Arg-{AMC}), the inhibition in assay [3] and in assay [4] was below 50% in each case.

Take `NNC(=O)C(O)C(O)C(O)C(O)CO` (stereo not drawn): the inhibition in assay [3] was above 50%; in assay [7], below 50%; in assay [4] it was below 50%.

Turning to `NC[C@@H](O)c1ccc(OC(=O)[C@H](O)[C@@H](O)C(=O)O)c(OC(=O)[C@H](O)[C@@H](O)C(=O)O)c1`, the inhibition in assay [3] is above 50%; in assay [7], below 50%; in assay [4] it was below 50%.

Turning to `Cc1cccc2c1C(O)=C1C(=O)C3C(O)=C(C(=O)NCN4CCN(C(=N)N=C(N)N)CC4)C(=O)[C@@H](N(C)C)[C@@H]3C[C@@H]1C2(C)O` (stereo partly drawn), the IC50 is 300 nM in assay [1] and 900 nM in assay [2].

Turning to `NCCC[C@H](N)CC(=O)N[C@H]1CNC(=O)[C@H]([C@H]2C[C@H](O)NC(N)=N2)NC(=O)/C(=C/NC(N)=O)NC(=O)[C@H](CO)NC(=O)[C@H](CO)NC1=O` (β3hOrn-[Dap]SS[ΔAla(Z-3-ureido)][X1]; lactam 1-C), the inhibition in assay [3] and in assay [4] was below 50% in each case.

For `O=C(/C=C\c1ccc(O)c(O)c1)OC1C(O)CC(OC(=O)/C=C\c2ccc(O)c(O)c2)(C(=O)O)CC1O` (stereo not drawn), the values for the IC50 in assay [1] and in assay [2] were 7800 nM and 9500 nM, respectively.

`O=C(/C=C\c1ccc(O)c(O)c1)OC1CC(OC(=O)/C=C\c2ccc(O)c(O)c2)(C(=O)O)CC(O)C1O` (stereo not drawn): the IC50 amounted to 1080 nM in assay [1] and 680 nM in assay [2].

In the case of `CN[C@@H]1[C@H](OC2[C@@H](OC3[C@@H](N=C(N)N)[C@H](O)[C@@H](N=C(N)N)[C@H](O)[C@H]3O)O[C@@H](C)[C@]2(O)CO)O[C@@H](CO)[C@H](O)[C@H]1O` (stereo partly drawn), the inhibition in assay [5] and in assay [6] was below 50% in each case.

For `Cc1cc(O)c2c(=O)c3c(O)cc(O)c4c5c(O)cc(O)c6c(=O)c7c(O)cc(C)c8c1c2c(c34)c(c78)c65` [HYPERICIN], in assay [2], the midpoint of inhibition, the IC50, lay at 10000 nM.

`O=C(NC(CO)(CO)CO)C(=O)NC(CO)(CO)CO`: the inhibition in assay [5] and in assay [6] was below 50% throughout.

Take `CN[C@@H]1[C@H](O[C@H]2[C@H](O[C@H]3[C@H](O)[C@@H](O)[C@H](N=C(N)N)[C@@H](O)[C@@H]3N=C(N)N)O[C@@H](C)[C@]2(O)C=O)O[C@@H](CO)[C@H](O)[C@H]1O`: the inhibition in assay [3] and in assay [4] was below 50% in each case.

With `N[C@H]1[C@@H](OP(=O)(O)O)O[C@H](CO)[C@H](O)[C@@H]1O`, the inhibition in assay [5] and in assay [6] was below 50% in each case.

As to `OC[C@H]1O[C@H](OC[C@H]2OC(O)[C@H](O)[C@@H](O)[C@@H]2O)[C@H](O)[C@@H](O)[C@@H]1O` (stereo partly drawn), the inhibition in assay [5] and in assay [6] was below 50% throughout.

For the molecule `O=C1c2ccc(O)c(O)c2C(=O)c2c(O)ccc(O)c21` [QUINALIZARIN], the concentration for half-maximal inhibition (IC50) in assay [1] was determined as 1000 nM; in assay [2], 4000 nM.

With `O=C(/C=C\c1ccc(O)c(O)c1)OC1CC(O)(C(=O)O)CC(OC(=O)/C=C\c2ccc(O)c(O)c2)C1O` (stereo not drawn), the IC50 in assay [1] came out at 660 nM; in assay [2], 640 nM.

Regarding `OC[C@H]1O[C@@H](SC2O[C@H](CO)[C@H](O)[C@H](O)[C@H]2O)[C@H](O)[C@@H](O)[C@H]1O` (stereo partly drawn), the inhibition in assay [3] and in assay [4] was below 50% in each case.

For `CCNC(=O)[C@H](CCCCN(N)N)NC(=O)CNC(=O)[C@H](CC(C)C)NC(=O)[C@@H](NC(=O)[C@H](O)[C@@H](O)[C@H](O)[C@H](O)CO)C(C)C`, the inhibition in assay [3] and in assay [4] was below 50% each time.

For `OCCNCCNC(O)C(O)CO` (stereo not drawn), the inhibition in assay [3] and in assay [4] was below 50% throughout.

As for `CC(=O)NC1=C(O)C[C@@](O)(C(=O)O)O[C@H]1[C@@H](O)[C@H](O)CO`, the inhibition in assay [5] and in assay [6] was below 50% each time.

Regarding `Cc1cccc2c1C(O)=C1C(=O)C3C(O)=C(C(=O)NNC4(C(=O)O)CCCC4)C(=O)[C@@H](N(C)C)[C@@H]3C[C@@H]1C2(C)O` (stereo partly drawn), the concentration for half-maximal inhibition (IC50) in assay [1] amounted to 3600 nM; in assay [2], 1200 nM.

Turning to `OCC(CO)(CO)NCCCNC(CO)(CO)CO`, the inhibition in assay [5] and in assay [6] was below 50% in each case.

Regarding `CC(C)C[C@@H](C=O)NC(=O)N[C@H](C(=O)N[C@@H](CCC(N)=O)C(=O)N[C@@H](C)C=O)[C@@H]1CCN=C(N)N1`, the inhibition in assay [3] and in assay [4] was below 50% throughout.

`O=C(CC(O)CCc1ccc(O)c(O)c1)O[C@H]1Cc2cc(O)c(O)cc2O[C@H]1c1ccc(O)c(O)c1` (stereo partly drawn): the IC50 in assay [1] turned out to be 1000 nM; in assay [2] it was 1400 nM.

In the case of `O=C1c2c(O)ccc(O)c2C(=O)c2c(NCCNCCO)ccc(NCCNCCO)c21` [MITOXANTRONE], the concentration for half-maximal inhibition (IC50) in assay [1] was 8000 nM; in assay [2], 3800 nM.

Take `NC(N)=Nc1nc(CSCC/C(N)=N/S(N)(=O)=O)cs1`: the inhibition in assay [3] and in assay [4] was below 50% in each case.

A word on the IC50: it is the concentration at which inhibition is half-maximal. Read a low IC50 as greater potency in that assay. Broadly, the inhibition is the percentage by which the read-out fell short of the control.
